Our source for the inhibition, Activity and Kd values is ChEMBL document CHEMBL3751796, “Structure-Based Discovery of Novel Cyclophilin A Inhibitors for the Treatment of Hepatitis C Virus Infections” (J Med Chem, 2015).

Data set [1] deals with Hepatitis C virus. The experiment in a line: Antiviral activity against HCV genotype 1b Con1 infected in human Huh7 cells xenografted in immunodeficient NOD/SCID mouse assessed as inhibition of NS5B expression in liver at 50 mg/kg, ip up to 14 days by DAPI staining based confocal microscopy. The data set is classed as functional, organism-based. To be noted: Hepacivirus hominis, isolate Con1, Huh-7.

For another data set, the system named is Mus musculus. Description: Nephrotoxicity in BALB/c mouse assessed as changes in serum creatinine level at 50 mg/kg, iv for 2 weeks. It counts as toxicity, organism-based. To be noted: in vivo, 336 h.
A short description of data set [2]: Cytotoxicity against HCV infected human Huh7.5 cells assessed as cell death by MTT assay in presence of ribavirin. The data set is classed as cell-based. To be noted: huh-7. On the technique in general: Tetrazolium dyes change colour on reduction, which living cells bring about.
The subject of data set [3] is Hepatitis C virus. The experiment in a line: Antiviral activity against HCV genotype 1b Con1 infected in human Huh7.5 cells assessed as stimulation of STAT2 expression at 2 uM incubated up to 96 hrs by Western blot analysis. The data set is classed as functional, organism-based. To be noted: Hepacivirus hominis, isolate Con1, Huh-7, TDE = time-dependent effect. In general terms: A western blot detects proteins with antibodies after separation by electrophoresis.

For data set [4], the system named is Hepatitis C virus. The experiment in a line: Antiviral activity against HCV genotype 1b Con1 infected in human Huh7 cells xenografted in immunodeficient NOD/SCID mouse assessed as inhibition of HCV RNA level in liver at 50 mg/kg, ip up to 14 days by qRT-PCR method. The data set is classed as functional, organism-based. To be noted: Hepacivirus hominis, isolate Con1, Huh-7. The procedure, abridged: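 NOD/SCID mice engrafted intrasplenically with Huh7 HCV-Con1b replicon cells (1 × 10^6 in PBS). From week 6, 50 mg/kg given ip for 14 days, five mice per group. Liver HCV RNA measured by SYBR Green qRT-PCR, 2^−ΔΔCT method, normalized to GAPDH, fold change vs controls.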
For orientation: In xenograft studies the graft and the host belong to different species.

Data set [5] deals with Hepatitis C virus. The experiment in a line: Antiviral activity against HCV genotype 1b Con1 infected in human Huh7 cells xenografted in immunodeficient NOD/SCID mouse assessed as inhibition of NS5A expression in liver at 50 mg/kg, ip up to 14 days by Western blot analysis. It counts as functional, organism-based. To be noted: Hepacivirus hominis, isolate Con1, Huh-7. The procedure, abridged:
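Liver tissue from NOD/SCID mice engrafted with Huh7 Con1b replicon cells and dosed ip at 50 mg/kg for 14 days (5 per group). NS5A protein read by SDS-PAGE Western blot with chemiluminescence detection.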

Data set [6] addresses T1, Peptidyl-prolyl cis-trans isomerase A (Homo sapiens, UniProt P62937). Description: Inhibition of human Cyclophilin A interaction with HCV genotype 1b Con1 NS5B in human Huh7.5 cells at 2 uM by co-immunoprecipitation assay. It counts as cell-based. To be noted: Huh-7.
Target sequence in this assay (P62937 whole entry, looked up): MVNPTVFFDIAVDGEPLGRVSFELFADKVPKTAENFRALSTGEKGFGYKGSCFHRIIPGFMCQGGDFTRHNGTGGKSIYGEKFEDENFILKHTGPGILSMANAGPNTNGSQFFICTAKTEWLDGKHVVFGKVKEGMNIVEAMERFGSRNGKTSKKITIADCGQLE
Data set [7] concerns Hepatitis C virus. Description: Antiviral activity against HCV genotype 1b Con1 infected in human Huh7.5 cells assessed as reduction of IL-8 mRNA expression at 2 uM incubated up to 96 hrs by qRT-PCR method. It counts as functional, organism-based. To be noted: Hepacivirus hominis, isolate Con1, Huh-7, TDE = time-dependent effect. An outline of the steps:
(§1)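 mRNA measured by SYBR Green qRT-PCR using the 2^−ΔΔCT method, normalized to GAPDH and expressed as fold change vs controls.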

Data set [8] concerns the target T1, Peptidyl-prolyl cis-trans isomerase A. Description: Inhibition of human Cyclophilin A interaction with HCV genotype 1b Con1 NS5A in human Huh7.5 cells at 2 uM by co-immunoprecipitation assay. The data set is classed as cell-based. To be noted: Huh-7.
Target sequence in this assay (P62937 whole entry, looked up): as above
Data set [9] has the same target. The experiment in a line: Inhibition of human Cyclophilin A interaction with HCV genotype 1b Con1 NS5A in human Huh7.5 cells after 72 hrs by mammalian two-hybrid assay. To be noted: Huh-7. It counts as cell-based.
Target sequence in this assay (P62937 whole entry, looked up): as above
Data set [10] has as its system Hepatitis C virus. The experiment in a line: Antiviral activity against HCV infected in human Huh7.5 cells assessed as inhibition of IL-8 level by ELISA in presence of telaprevir. To be noted: Hepacivirus hominis; Huh-7. The data set is classed as functional, organism-based.
The subject of data set [11] is Hepatitis C virus. Description: Antiviral activity against HCV genotype 1b Con1 infected in human Huh7.5 cells assessed as stimulation of STAT1 expression at 2 uM incubated up to 96 hrs by Western blot analysis. To be noted: Hepacivirus hominis, isolate Con1, Huh-7, TDE = time-dependent effect. The data set is classed as functional, organism-based.
Data set [12] concerns Hepatitis C virus. Description: Antiviral activity against HCV genotype 1b Con1 infected in human Huh7.5 cells assessed as stimulation of IRF9 mRNA expression at 2 uM incubated up to 96 hrs by qRT-PCR method. It counts as functional, organism-based. To be noted: Hepacivirus hominis, isolate Con1, Huh-7, TDE = time-dependent effect. An outline of the steps:
as §1

Data set [13] deals with T1, Peptidyl-prolyl cis-trans isomerase A.
Target sequence in this assay (P62937 whole entry): as the sequence (P62937 whole entry, looked up) above

What is called Kd is the concentration at which binding is half-saturated. Higher therefore signals lower affinity.

Calls of active or inactive are those of the source. The rule behind the calls is not given here.

Regarding `COc1cc(C(C(=O)NC2CCCCC2)N(C(=O)Cc2c[nH]c3ccccc23)c2ccc(C(C)C)cc2)cc(OC)c1OC` (centres undefined), the inhibition entry (in the data set on Hepatitis C virus [1]; with Hepatitis C virus [4]; in the data set on Hepatitis C virus [5]; in data set [6]; in data set [8]; in data set [9]) was “Active” throughout. In addition, the inhibition entry in the data set with Hepatitis C virus [10] was “Active”. Further, the Activity entry in the data set on Mus musculus was “Non-toxic”; in [2], “Non-toxic”; with Hepatitis C virus [3], “tde”; in the data set with Hepatitis C virus [7] it was “tde”; in the data set with Hepatitis C virus [11], “tde”; in the data set on Hepatitis C virus [12], “tde”. This compound gave a Kd in data set [13] of 570 nM.
